Calls of active or inactive are those of the source. The rule behind the calls is not given here.
System: not listed separately
Test: Inhibition of DNA-dependent protein kinase at 1.6 uM
Outline: (§1)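 Compound in DMSO was added in place of water, at final concentrations of 1.6–4.0. The reaction was stopped with termination buffer and captured on a biotin membrane. After washing, scintillation counts gave percent inhibition relative to the full-reaction positive control (n = 3).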

SMILES | inhibition
Cc1c(OCc2ccccn2)ccc2c(=O)nc(N3CCOCC3)oc12 | Active

System: not listed separately
Test: Inhibition of DNA-dependent protein kinase at 4 uM
Outline: as §1

SMILES | inhibition
CN1CCN(CCOc2cccc3c(=O)nc(N4CCOCC4)oc23)CC1 | Active
CN1CCN(CCOc2ccc3c(=O)nc(N4CCOCC4)oc3c2)CC1 | Active
Cc1c(OCc2cccnc2)ccc2c(=O)nc(N3CCOCC3)oc12 | Active
CN1CCN(CCOc2cccc3oc(N4CCOCC4)nc(=O)c23)CC1 | inactive
Cc1c(OCCN2CCN(C)CC2)ccc2c(=O)nc(N3CCOCC3)oc12 | Active
CN1CCN(CCOc2ccc3oc(N4CCOCC4)nc(=O)c3c2)CC1 | inactive

System: Platelet
Test: Inhibition of collagen-induced platelet aggregation in human venous blood by optical method based aggregometry
Type: functional, tissue-based

SMILES | IC50 [µM]
Cc1c(OCc2ccncc2)ccc2c(=O)nc(N3CCOCC3)oc12 | 4
Cc1c(O)ccc2c(=O)nc(N3CCSCC3)oc12 | ≥ 100
CN1CCN(CCOc2cccc3c(=O)nc(N4CCOCC4)oc23)CC1 | 80
CC(C)c1cccc2c(=O)nc(N3CCOCC3)oc12 | 70
O=c1nc(N2CCOCC2)oc2c(OCCCl)cccc12 | 60
O=c1nc(N2CCOCC2)oc2ccc(OCc3ccccc3)cc12 | ≥ 100
O=c1nc(N2CCOCC2)oc2c(OCc3ccccc3)cccc12 | 53
CCOc1ccc2c(=O)nc(N3CCOCC3)oc2c1 | 85
Cc1c(OCCN2CCN(C)CC2)ccc2c(=O)nc(N3CCSCC3)oc12 | 47
O=c1nc(N2CCOCC2)oc2cccc(OCc3cccnc3)c12 | ≥ 100
O=c1nc(N2CCOCC2)oc2ccc(OCCBr)cc12 | 83
O=c1nc(N2CCOCC2)oc2cccc(OCc3ccccc3)c12 | ≥ 100
O=c1nc(N2CCOCC2)oc2cc(F)ccc12 | 80
Cc1c(OCc2cccnc2)ccc2c(=O)nc(N3CCOCC3)oc12 | 2
O=c1nc(N2CCOCC2)oc2ccc(OCCCl)cc12 | 87
O=c1nc(N2CCOCC2)oc2cccc(OCCCl)c12 | ≥ 100

SMILES | IC50 [µM]
O=c1nc(N2CCOCC2)oc2ccc(OCc3cccnc3)cc12 | ≥ 90
Cc1c(OCCCl)ccc2c(=O)nc(N3CCOCC3)oc12 | 36
CN1CCN(CCOc2cccc3oc(N4CCOCC4)nc(=O)c23)CC1 | ≥ 100
O=c1nc(N2CCOCC2)oc2c(OCc3cccnc3)cccc12 | 22
O=c1nc(N2CCOCC2)oc2cc(OCc3ccncc3)ccc12 | 45
O=c1nc(N2CCOCC2)oc2cc(OCc3cccnc3)ccc12 | 70
O=c1nc(N2CCOCC2)oc2c(OCc3ccncc3)cccc12 | 70
Cc1c(OCCN2CCN(C)CC2)ccc2c(=O)nc(N3CCCCC3)oc12 | 36
CN1CCN(CCOc2ccc3oc(N4CCOCC4)nc(=O)c3c2)CC1 | ≥ 86
O=c1nc(N2CCOCC2)oc2cc(OCc3ccccn3)ccc12 | 75
Cc1c(O)ccc2c(=O)nc(C3CCNCC3)oc12 | ≥ 90
Cc1c(OCCBr)ccc2c(=O)nc(N3CCSCC3)oc12 | 75
Cc1c(OCc2ccccn2)ccc2c(=O)nc(N3CCOCC3)oc12 | 34
O=c1nc(N2CCOCC2)oc2c(OCCBr)cccc12 | 70
Cc1c(OCCBr)ccc2c(=O)nc(N3CCCCC3)oc12 | 61

System: not listed separately
Test: Inhibition of DNA-dependent protein kinase at 2 uM
Outline: as §1

SMILES | inhibition
Cc1c(OCc2ccncc2)ccc2c(=O)nc(N3CCOCC3)oc12 | Active
O=c1nc(N2CCOCC2)oc2c(-c3ccccc3)cccc12 | Active
